The values that follow come from ChEMBL document CHEMBL1124971, “Cyclization-activated prodrugs. Basic carbamates of 4-hydroxyanisole” (J Med Chem, 1990).

A short description of data set [1]: Half-life at 37 degree Celsius in aqueous solution at pH 7.4. The class given is ADME. In a few lines:
(§1)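 Carbamate hydrochloride salt (about 0.5 mg) taken up in buffer pre-warmed to 37 °C, final about 1 mM, and held at 37 °C. Samples were injected straight onto C-18 reverse-phase HPLC at intervals, or quenched in 1 N HCl first. Carbamate and 4-methoxyphenol were read at 220 nm. Half-life is the time to 50% conversion, fitted by first-order kinetics. Each value is the mean of at least two separate runs.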

Data set [2] in a line: pKa of the compound. The class given is physicochemical.
A short description of data set [3]: Half-life at 37 degree Celsius in aqueous solution at pH 4.2. The class given is ADME. The essentials: as §1
A short description of data set [4]: Half-life at 37 degree Celsius in aqueous solution at pH 5.2. The format is ADME. In a few lines: as §1
A short description of data set [5]: Half-life at 37 degree Centigrade, towards Murine plasma esterases at pH 7.4. The format is ADME. The note with it: mouse. In a few lines: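 Carbamate HCl salt dissolved in dilute H3PO4, then added to fresh murine plasma with pH 7.4 phosphate buffer (plasma:buffer 1.6:0.40) at 37 °C, final 5×10^-4 M. pH held at 7.4 by pH-stat. Aliquots taken at intervals were quenched in 7% HClO4 and centrifuged, and the supernatant was analysed.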

Data set [6] can be described thus: Half-life at 37 degree Celsius in aqueous solution at pH 6.8. The format is ADME. In a few lines: as §1
The nature of data set [7]: Half-life at 37 degree Centigrade, in aqueous solution at pH 7.4. The format is ADME. In a few lines:
as §1

One may read the half-life as the time in which the quantity being followed falls by half. Turning to `CCNCCN(CC)C(=O)Oc1ccc(OC)cc1.Cl`, in data set [1], the half-life stood at 1.97 h.
The pKa is the negative logarithm of the acid dissociation constant. Low values mean a stronger acid or weaker base, high ones a weaker acid or stronger base. In turn, `COc1ccc(OC(=O)NCCCN)cc1.Cl` gave a half-life in data set [1] of 15.2 h. This molecule came in with a pKa in data set [2] of 9.6.
For `CNCCN(C)C(=O)Oc1ccc(OC)cc1.Cl`, the half-life was > 360 h in data set [3]; 57.8 h in data set [4]; 0.933 h in data set [5]; 2.33 h in data set [6]; 0.605 h in data set [7].
As for `COc1ccc(OC(=O)N(C)CCN(C)C)cc1.Cl`, the half-life in data set [1] was 0.66 h.
Still for that read-out and setting: under `CNCCCN(C)C(=O)Oc1ccc(OC)cc1.Cl` stands 15.7 h; under `CNCCNC(=O)Oc1ccc(OC)cc1.Cl`, 5.58 h.
Regarding `COc1ccc(OC(=O)NCCN)cc1.Cl`, in data set [1], the half-life amounted to 12.1 h. The pKa in data set [2] came out at 8.65.
Regarding `CNCCOC(=O)Oc1ccc(OC)cc1.Cl`, the half-life in data set [1] is < 0.005 h.
In the case of `COc1ccc(OC(=O)N(C)CCN)cc1.Cl`, the half-life in data set [1] was found to be 5.07 h. Moreover, in data set [2], the pKa turned out to be 8.9.
